The subject of test [1] is Staphylococcus aureus. The experiment in a line: Antimicrobial activity against Staphylococcus aureus ATCC 25923 at 5 ug/disk after 24 hrs. Format: functional. Put shortly:
(§1)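 Agar plate disk diffusion: disks impregnated with test sample (5 or 10 µg per disk) placed on agar plates previously inoculated with the organism, with solvent controls. Plates incubated 24 h at 37 °C. Read-out is the diameter (mm) of the clear inhibition zone around the disk. A sample is scored active when the zone exceeds 7 mm.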

In test [2] the test system is Bacillus subtilis. The experiment in a line: Antimicrobial activity against Bacillus subtilis DSM 2109 at 5 ug/disk after 24 hrs. Format: functional. Conditions: for zone of inhibition at 5 µg/disc: DSM 2109, 24 h, read-out: IZ. In short, it runs like this:
(§2)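 Agar plate disk diffusion: disks impregnated with sample (5 or 10 µg per disk) placed on agar plates pre-inoculated with the test organism; solvent controls run against each organism. Plates incubated at 37 °C for 24 h, then clear inhibition zones around the disk measured in mm; sample scored active when zone exceeded 7 mm.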

For test [3], the system named is Escherichia coli. Put plainly: Antimicrobial activity against Escherichia coli DSM 10290 at 5 ug/disk after 24 hrs. Format: functional. Put shortly:
as §1

In test [4] the test system is Candida albicans. The experiment in a line: Antimicrobial activity against Candida albicans at 5 ug/disk after 24 hrs. Format: functional. In short, it runs like this:
as §2

For test [5], the system named is Cladosporium herbarum. Put plainly: Antimicrobial activity against Cladosporium herbarum DSM 63422 at 5 ug/disk after 24 hrs. Format: functional, organism-based. Put shortly:
as §2

Test [6] concerns Bacillus subtilis. The experiment in a line: Antimicrobial activity against Bacillus subtilis DSM 2109 at 10 ug/disk after 24 hrs. Format: functional. Conditions: DSM 2109, 24 h, read-out: IZ. In short, it runs like this:
as §2

In test [7] the test system is Escherichia coli. The experiment in a line: Antimicrobial activity against Escherichia coli DSM 10290 at 10 ug/disk after 24 hrs. Format: functional. Conditions: for zone of inhibition at 10 µg/disc: DSM 10290, 24 h, read-out: IZ. In short, it runs like this:
as §2

The subject of test [8] is Candida albicans. The experiment in a line: Antimicrobial activity against Candida albicans at 10 ug/disk after 24 hrs. Format: functional. Conditions: read-out: IZ. In short, it runs like this:
as §2

For test [9], the system named is Cladosporium herbarum. Put plainly: Antimicrobial activity against Cladosporium herbarum DSM 63422 at 10 ug/disk after 24 hrs. Conditions: for zone of inhibition at 10 µg/disc: DSM 63422, 24 h, read-out: IZ. Format: functional. In short, it runs like this: as §2
A further test has as its system L5178Y. Put plainly: Cytotoxicity against mouse L5178Y cells by MTT assay. Format: functional. Conditions: read-out: ED50 (the source's name).
In another test the test system is PC-12. Put plainly: Cytotoxicity against rat PC12 cells by MTT assay. Format: functional, cell-based. On the technique in general: Tetrazolium dyes change colour on reduction, which living cells bring about.
In a further test the test system is HeLa. The experiment in a line: Cytotoxicity against human HeLa cells by MTT assay. Format: functional, cell-based.
For test [10], the system named is Staphylococcus aureus. The experiment in a line: Antimicrobial activity against Staphylococcus aureus ATCC 25923 at 10 ug/disk after 24 hrs. The following applies: for zone of inhibition at 10 µg/disc: ATCC 25923, 24 h, read-out: IZ.
The subject of test [11] is Cladosporium herbarum. Put plainly: Antimicrobial activity against Cladosporium herbarum DSM 63422 by serial dilution assay. Format: functional.

Converted amounts (≈) assume the structure as drawn. The source made the active and inactive calls. Some results are limits rather than exact numbers.

Usually MIC stands for the lowest concentration that inhibits growth of the organism.

Turning to `COC1OC(=O)C=C1CC/C=C(\C)CC/C=C(\C)CCC1=C(C)CCCC1(C)C` (stereo not given), the outcome in the test with Staphylococcus aureus [1], in the test on Escherichia coli [3], in the test with Cladosporium herbarum [5], in the test on Escherichia coli [7], in the test with PC-12 and in the test on HeLa was inactive. For the same compound, the zone of inhibition at 5 µg/disc in the test on Bacillus subtilis [2] amounted to 7 mm; in the test on Candida albicans [4] (read-out: IZ) it was 9 mm. Besides, the zone of inhibition at 10 µg/disc was determined as 9 mm in the test with Bacillus subtilis [6], 9 mm with Candida albicans [8], 15 mm in the test with Cladosporium herbarum [9] and 10 mm in the test with Staphylococcus aureus [10]. For the same compound, the EC50 with L5178Y came out at 0.7 µg/mL (≈ 1.75 µM).
In the case of `CCOC1OC(=O)C=C1CC/C=C(\C)CC/C=C(\C)CCC1=C(C)CCCC1(C)C` (stereo not given), the outcome in the test with Staphylococcus aureus [1], with Bacillus subtilis [2], in the test with Escherichia coli [3], with Candida albicans [4], with Cladosporium herbarum [5] and in the test with Cladosporium herbarum [9] was inactive. Moreover, the result in the test on PC-12, with HeLa and with Staphylococcus aureus [10] was inactive. For the same compound, the zone of inhibition at 10 µg/disc with Bacillus subtilis [6] stood at 7 mm; in the test on Escherichia coli [7], 12 mm; in the test with Candida albicans [8] it was 9 mm. For the same compound, the EC50 in the test with L5178Y is > 100 µg/mL.
As for `CC1=C(CC/C(C)=C/CC/C(C)=C/CCC2=CC(=O)OC2O)C(C)(C)CCC1=O` (stereo not given) [ACANTHOLIDE B], the outcome in the test on Staphylococcus aureus [1], with Bacillus subtilis [2], in the test with Escherichia coli [3], in the test with Candida albicans [4], in the test on Cladosporium herbarum [5] and in the test with PC-12 was inactive. In addition, the outcome in the test on HeLa was inactive. The zone of inhibition at 10 µg/disc stood at 12 mm in the test with Bacillus subtilis [6]; 9 mm in the test with Escherichia coli [7]; 10 mm in the test on Candida albicans [8]; 10 mm in the test with Cladosporium herbarum [9]; 10 mm in the test with Staphylococcus aureus [10]. The EC50 in the test on L5178Y is > 10 µg/mL.
As for `CC(=O)[C@]1(CC/C(C)=C/CC/C(C)=C/CCC2=CC(=O)OC2O)[C@@H](O)CCC1(C)C` (stereo not given in full) [ACANTHOLIDE D], the EC50 in the test with L5178Y is > 10 µg/mL. Besides, the result in the test on PC-12 and in the test on HeLa was inactive.
As to `CC(=O)[C@]1(CC/C(C)=C/CC/C(C)=C/CCC2=CC(=O)OC2O)[C@H](O)CCC1(C)C` (stereo not given in full) [ACANTHOLIDE E], the EC50 in the test with L5178Y is 7 µg/mL (≈ 16.7 µM). Moreover, the result in the test with PC-12 and in the test with HeLa was inactive.
In the case of `CC1=C(CC/C(C)=C/CC/C(C)=C/CCC2=CC(=O)OC2O)C(C)(C)CCC1` (stereo not given) [LUFFARIELLOLIDE], the zone of inhibition at 5 µg/disc in the test on Staphylococcus aureus [1] (ATCC 25923, 24 h, read-out: IZ) was determined as 7 mm; in the test on Bacillus subtilis [2] it was 7 mm; in the test with Escherichia coli [3] (DSM 10290, 24 h, read-out: IZ), 7 mm. Besides, the outcome in the test with Candida albicans [4], in the test on Cladosporium herbarum [5], in the test with PC-12 and in the test with HeLa was inactive. The zone of inhibition at 10 µg/disc in the test with Bacillus subtilis [6] turned out to be 12 mm; in the test on Escherichia coli [7], 10 mm; with Candida albicans [8] it was 10 mm; in the test on Cladosporium herbarum [9], 20 mm; with Staphylococcus aureus [10], 11 mm. Also, the EC50 in the test on L5178Y came out at 3.3 µg/mL (≈ 8.54 µM). In addition, in the test with Cladosporium herbarum [11], the minimal inhibitory concentration (MIC) is 10.4 µg/mL (≈ 26.9 µM).
In the test on Cladosporium herbarum [11], NYSTATIN had a minimal inhibitory concentration (MIC) of 1.06 µg/mL.

The record behind these values is ChEMBL document CHEMBL1148940, “New luffariellolide derivatives from the Indonesian sponge Acanthodendrilla sp” (2004).
